The record followed here is ChEMBL document CHEMBL4308829, “Design and Synthesis of Novel Positive Allosteric Modulators of α7 Nicotinic Acetylcholine Receptors with the Ability To Rescue Auditory Gating Deficit in Mice” (J Med Chem, 2018).

The structures appear in SMILES notation. Active and inactive are the calls of the source. Unless noted, the rule behind the calls is not given here.

In series [1] the target is T1, Neuronal acetylcholine receptor subunit alpha-7 (Homo sapiens, UniProt P36544). Put plainly: Positive allosteric modulation of human alpha7 nAChR expressed in Xenopus laevis oocytes assessed as increase in acetylcholine-induced channel current at -90 mV holding potential preincubated for 2 mins followed by co-application with acetylcholine for 10 secs by two-electrode voltage clamp method. The series is classed as cell-based.

Series [2] has as its target T1, Neuronal acetylcholine receptor subunit alpha-7. Briefly: Agonist activity at human alpha7 nAChR expressed in Xenopus laevis oocytes assessed as induction of channel current at -90 mV holding potential by two-electrode voltage clamp method. The series is classed as cell-based.
The target is the same in series [3]. Briefly: Positive allosteric modulation of human alpha7 nAChR expressed in Xenopus laevis oocytes assessed as increase in acetylcholine-induced channel current at 10 uM at -90 mV holding potential preincubated for 2 mins followed by acetylcholine addition in presence of alpha7 nAChR antagonist MLA by two-electrode voltage clamp method relative to control. Type of series: cell-based.

Series [4] deals with Neuronal acetylcholine receptor; alpha3/beta4 (Rattus norvegicus) (UniProt P04757+P12392). Briefly: Positive allosteric modulation of rat alpha3beta4 nAChR expressed in Xenopus laevis oocytes assessed as increase in acetylcholine-induced channel current at 10 uM at -90 mV holding potential by two-electrode voltage clamp method. The series is classed as cell-based. The gist of the method:
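Rat α3β4 or α4β2 subunit cRNAs (~2 ng total, 1:1) injected into oocytes, which were kept at 16 °C in ND96. Two-electrode voltage clamp at -90 mV, 24-72 h post-injection, in Ringer's containing atropine at room temperature.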

Series [5] has as its target Glutamate NMDA receptor; Grin1/Grin2b (Rattus norvegicus) (UniProt P35439+Q00960). Briefly: Positive allosteric modulation of rat GluN1/GluN2B receptor expressed in Xenopus laevis oocytes assessed as increase in glycine/glutamate-induced channel current 10 uM by two-electrode voltage clamp method. Type of series: cell-based. In general terms: Two-electrode voltage clamp is typically applied to oocytes expressing channels or transporters.

Series [6] concerns the target GABA-A receptor; anion channel (Homo sapiens) (UniProt P14867+P47870+P18507+P28472+P48169+Q99928+Q9UN88+P34903+O00591+O14764+Q8N1C3+P18505+P78334+P47869+P31644+Q16445). Put plainly: Positive allosteric modulation of human GABA-A receptor expressed in Xenopus laevis oocytes assessed as increase in GABA-induced channel current 10 uM by two-electrode voltage clamp method. Type of series: cell-based.

A short description of series [7]: Apparent clearance in rat at 60 mg/kg, po by LC-MS/MS analysis. The conditions noted are these: in vivo. The series is classed as ADME, organism-based. The gist of the method: (§1)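 Rat plasma stored at -20 °C, spiked with internal standard, protein-precipitated with methanol, centrifuged and filtered before LC-MS/MS. C18 column at 40 °C, acetonitrile/0.1% formic acid (80:20) isocratic at 0.5 mL/min. Positive ESI with MRM m/z 400.0->129.9. Parameters taken per rat by non-compartmental analysis, n = 3.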

Series [8] addresses Voltage-gated inwardly rectifying potassium channel KCNH2 (Homo sapiens, UniProt Q12809). Briefly: Inhibition of human ERG expressed in HEK293 cells up to 30 uM at -80 mV holding potential by whole-cell patch clamp assay. Type of series: cell-based. The gist of the method:
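HEK293 cells stably expressing hERG, whole-cell clamp at room temperature. Holding -80 mV, step to +20 mV for 2 s, then -40 mV for 1.6 s, repeated every 10 s. Compound perfused at 1-30 µM, with 100 nM cisapride as reference. Peak -40 mV tail currents normalized to control, n = 4.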
Background: The patch-clamp technique gives a direct electrical read-out from membranes.

Series [9] is described as follows: AUClast in rat at 3 mg/kg, iv by LC-MS/MS analysis. Type of series: ADME, organism-based. Further details: dose 3 mg/kg, time 0 - last, route intravenous. To be noted: in vivo. The gist of the method:
as §1

Series [10] can be described thus: Apparent volume of distribution in rat at 3 mg/kg, iv by LC-MS/MS analysis. The series is classed as ADME, organism-based. The conditions noted are these: in vivo. The procedure, abridged: as §1
The nature of series [11]: Half life in rat at 60 mg/kg, po by LC-MS/MS analysis. The series is classed as ADME, organism-based. To be noted: in vivo. The procedure, abridged: as §1
Series [12] is described as follows: AUCinfinity in rat at 60 mg/kg, po by LC-MS/MS analysis. Further details: dose 60 mg/kg, time infinity, route oral. Type of series: ADME, organism-based. To be noted: in vivo. The gist of the method: as §1
Series [13] is described as follows: Oral bioavailability in rat at 60 mg/kg by LC-MS/MS analysis. The series is classed as ADME, organism-based. The conditions noted are these: in vivo. The procedure, abridged: as §1
Series [14] is described as follows: Plasma concentration in C57BL/6J mouse at 1 mg/kg, ip after 2 hrs by LC-MS/MS analysis. The series is classed as ADME, organism-based. The gist of the method:
(§2)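 C57BL/6J mice given 1 mg/kg i.p. from a 0.4 mg/mL solution in 10% DMSO/50% PEG400/40% SBECD. Plasma and brain taken at 0.5, 2 and 8 h. Samples mixed with internal standard in methanol/acetonitrile (1:1), centrifuged and diluted 10x in methanol:water with 0.1% FA, then measured by HPLC-MS-MS. n = 3; ratio is brain over plasma concentration.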

Series [15] is described as follows: Drug uptake in C57BL/6J mouse brain at 1 mg/kg, ip after 2 hrs by LC-MS/MS analysis. Type of series: ADME, organism-based. To be noted: read-out: Drug uptake. The procedure, abridged:
as §2

Series [16] concerns Mus musculus. Put plainly: Anti-schizophrenic activity in C57BL/6J mouse assessed as protection against MK-801-induced auditory gating deficit by measuring prepulse inhibition impairment at 0.1 mg/kg, ip at 8 to 16 dB prepulse intensity (reference value: 11%). The series is classed as functional. Set-up: scale not given: the % may be the effect or the level left.
For series [17], the system named is Mus musculus. Briefly: Anti-schizophrenic activity in C57BL/6J mouse assessed as protection against MK-801-induced auditory gating deficit by measuring prepulse inhibition impairment at 0.3 mg/kg, ip at 8 to 16 dB prepulse intensity (reference value: 11%). Type of series: functional. Set-up: scale not given: the % may be the effect or the level left.
In series [18] the test system is Mus musculus. Briefly: Anti-schizophrenic activity in C57BL/6J mouse assessed as protection against MK-801-induced auditory gating deficit by measuring prepulse inhibition impairment at 1 mg/kg, ip at 8 to 16 dB prepulse intensity (reference value: 11%). The series is classed as functional. Further details: scale not given: the % may be the effect or the level left.

The term CL/F denotes clearance divided by bioavailability, as obtained after extravascular dosing. The AUC(0-t) is exposure summed from dosing to a finite time, without extrapolation to infinity. Usually half-life stands for the time in which the quantity being followed falls by half. A word on the AUC(0-inf): it is total exposure, with the tail of the curve extrapolated. The term bioavailability denotes the share of a dose that reaches the circulation, judged against a reference dose that is usually intravenous.

T1 sequence (P36544 whole entry): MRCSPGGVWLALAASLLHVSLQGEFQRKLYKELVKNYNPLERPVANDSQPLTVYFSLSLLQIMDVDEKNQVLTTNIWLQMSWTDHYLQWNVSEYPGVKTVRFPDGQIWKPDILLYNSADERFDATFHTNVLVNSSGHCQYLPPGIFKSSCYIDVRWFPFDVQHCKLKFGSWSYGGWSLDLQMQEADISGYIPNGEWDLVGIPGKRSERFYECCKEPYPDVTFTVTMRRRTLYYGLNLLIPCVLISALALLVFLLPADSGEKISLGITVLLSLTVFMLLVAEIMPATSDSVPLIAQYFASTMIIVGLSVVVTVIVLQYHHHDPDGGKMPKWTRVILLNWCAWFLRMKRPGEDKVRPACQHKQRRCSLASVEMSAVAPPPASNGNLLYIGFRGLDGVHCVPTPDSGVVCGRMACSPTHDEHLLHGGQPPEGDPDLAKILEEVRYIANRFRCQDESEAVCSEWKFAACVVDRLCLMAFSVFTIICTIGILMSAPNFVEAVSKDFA
Chain of Voltage-gated inwardly rectifying potassium channel KCNH2 (Q12809 whole entry, the tested form may be a part): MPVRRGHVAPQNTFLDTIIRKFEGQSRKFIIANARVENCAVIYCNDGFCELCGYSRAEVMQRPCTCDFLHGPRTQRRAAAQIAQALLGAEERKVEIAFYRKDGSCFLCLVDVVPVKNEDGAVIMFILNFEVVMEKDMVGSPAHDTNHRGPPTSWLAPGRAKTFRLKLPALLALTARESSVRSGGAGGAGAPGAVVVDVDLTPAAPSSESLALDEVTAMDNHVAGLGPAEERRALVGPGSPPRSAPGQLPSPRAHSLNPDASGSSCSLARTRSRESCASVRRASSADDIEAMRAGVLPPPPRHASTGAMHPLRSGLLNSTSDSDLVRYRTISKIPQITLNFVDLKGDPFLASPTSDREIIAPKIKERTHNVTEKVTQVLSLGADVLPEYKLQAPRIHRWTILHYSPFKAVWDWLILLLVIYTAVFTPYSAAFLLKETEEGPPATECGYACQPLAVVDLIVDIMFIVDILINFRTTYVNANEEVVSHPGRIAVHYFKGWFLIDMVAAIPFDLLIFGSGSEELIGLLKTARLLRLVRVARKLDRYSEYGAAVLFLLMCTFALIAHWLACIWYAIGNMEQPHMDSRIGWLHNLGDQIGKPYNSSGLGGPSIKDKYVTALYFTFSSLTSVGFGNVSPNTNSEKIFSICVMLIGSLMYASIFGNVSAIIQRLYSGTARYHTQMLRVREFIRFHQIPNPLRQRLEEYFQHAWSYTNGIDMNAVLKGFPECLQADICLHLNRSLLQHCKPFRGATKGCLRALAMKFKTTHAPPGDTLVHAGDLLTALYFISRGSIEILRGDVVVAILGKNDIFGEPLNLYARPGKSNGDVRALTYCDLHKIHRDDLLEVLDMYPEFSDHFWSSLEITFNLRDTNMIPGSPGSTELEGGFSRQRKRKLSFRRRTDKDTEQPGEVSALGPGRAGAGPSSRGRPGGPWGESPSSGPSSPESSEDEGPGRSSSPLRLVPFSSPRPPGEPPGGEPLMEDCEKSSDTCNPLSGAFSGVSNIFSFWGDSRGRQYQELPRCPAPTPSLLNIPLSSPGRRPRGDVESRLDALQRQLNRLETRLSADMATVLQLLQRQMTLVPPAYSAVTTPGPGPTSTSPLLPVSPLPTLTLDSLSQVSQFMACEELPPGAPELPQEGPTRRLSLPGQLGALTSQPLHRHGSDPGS

As to `Cc1cccc(Cl)c1-n1cnc2nc(SCc3ccccc3)sc2c1=O`, the Activity result in series [1] was “Dose-dependent effect”; in [16], 22%; in series [17], 26%; in [18], 28%. Besides, the result in [2], in series [3], in series [4], in [5] and in series [6] was inactive. The CL/F in series [7] is 1 mL/min/kg. In addition, the “inhibition (INH)” value in series [8] is given as “Not Active”. For the same compound, in series [9], the area under the curve AUC(0-t) was 600 ng·h/mL. Further, in series [10], the Vd was 0.069 L/kg. In series [11], this compound showed a half-life of 7.4 h. This compound registered an AUC(0-inf) in series [12] of 1100 ng·h/mL. The compound further registered a bioavailability in [13] of 8%. Further, the concentration at 2 h worked out at 9.8 ng/mL in [14] and 26.3 ng/g in series [15].
